ERAP1 HTS inh – inhibitors of human ERAP1 aminopeptidase; Q9NZ08; recombinant ERAP1, Leu-AMC fluorescence, 60 min; inhibition, % at 10.7 µM; actives 0.15% (n = 340,000);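 active = mean replicate inhibition of at least 30%, or all replicates individually reaching that 30% level; inactive = mean below 30% and not every replicate reaching it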;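 also: 0% = neutral control wells and 100% = L-leucinethiol positive control wells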
MLL AF4-AF9 inh – inhibitors of human MLL-AF4/AF9 interaction. P42568. actives 0.47% (n = 350,000). AID 651704. AlphaScreen, biotin-AF4 peptide binding to FLAG-AF9. inhibition, % at 10 µM;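 active = every replicate reaching a set inhibition limit, whatever the replicate mean, cut at about 25% in these data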;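 also: 0% = plate neutral control median and 100% = total signal loss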
Target sequence (P42568 whole entry, looked up): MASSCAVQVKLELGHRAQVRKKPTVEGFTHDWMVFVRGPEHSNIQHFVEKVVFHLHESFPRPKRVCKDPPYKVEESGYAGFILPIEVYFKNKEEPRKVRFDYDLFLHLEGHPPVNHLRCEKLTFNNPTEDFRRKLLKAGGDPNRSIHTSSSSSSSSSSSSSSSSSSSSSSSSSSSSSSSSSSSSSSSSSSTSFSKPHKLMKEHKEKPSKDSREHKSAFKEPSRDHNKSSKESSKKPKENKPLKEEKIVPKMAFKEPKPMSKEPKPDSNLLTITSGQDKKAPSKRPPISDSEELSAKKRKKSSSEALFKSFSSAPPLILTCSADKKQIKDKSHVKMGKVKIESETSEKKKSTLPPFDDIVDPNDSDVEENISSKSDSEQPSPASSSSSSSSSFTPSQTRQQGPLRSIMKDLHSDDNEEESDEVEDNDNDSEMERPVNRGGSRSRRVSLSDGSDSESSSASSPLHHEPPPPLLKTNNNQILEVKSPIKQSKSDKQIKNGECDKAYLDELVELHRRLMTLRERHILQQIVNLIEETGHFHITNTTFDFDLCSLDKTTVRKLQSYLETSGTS
Ecoli rRNA inh – selective bacterial rRNA inhibition in E. coli. actives 1.6% (n = 350,000). E. coli WT GFP vs humanized-ribosome RFP mutants, fluorescence, 24 h; hits give low values; DMSO median 0, no signal -100. GFP signal change (wild-type ribosome), % (concentration not given with the values). AID 720706;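 active = significant combined selectivity score with lowered wild-type GFP, culture density cut under 30%, mutant RFP and density less affected; inactive = any of these conditions unmet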
SIRT5 inh – blocks human SIRT5 desuccinylation of peptide; Q9NXA8; Purified SirT5, succinyl-peptide AMC, trypsin-coupled fluorescence; inhibition, % at 15 µM; actives 1.1% (n = 330,000); AID 652115; in the data active = inhibition above about 15%
E-sel inducer – induces E-selectin expression in human endothelial cells | P16581 | HUVEC E-selectin immunofluorescence imaging; normalized: neutral wells 0, TNF-alpha wells 100 | activation, % at 7.58 µM | actives 0.37% (n = 260,000) | AID 686992;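 active = mean E-selectin-positive cell signal at least 10% of the positive control, reached in at least 60% of replicates, without over 20% cell loss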
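Read-out: % PE-positive cells | Test system: HUVEC | Doses: One compound dose added by pin transfer | Buffer or medium: EGM-2 over gelatin coat | Signal: Immunofluorescence imaging | Benchmarks: TNF-alpha, DMSO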
S100A4 MyoIIA – inhibitors of human S100A4 binding to myosin IIA peptide; P26447; S100A4/TAMRA-MyoIIA peptide fluorescence polarization; inhibition, % at 10.7 µM; actives 0.14% (n = 360,000); AID 652163;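 active = mean inhibition of at least 70% across replicates, with every replicate also reaching that level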
Target sequence (P26447 whole entry, looked up): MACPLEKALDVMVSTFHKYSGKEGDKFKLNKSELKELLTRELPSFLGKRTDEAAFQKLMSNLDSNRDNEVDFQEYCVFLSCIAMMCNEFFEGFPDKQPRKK
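Material: S100A4 monomer (human). Medium: Calcium-containing HEPES buffer, pH 7.2. Probe or stimulus: labelled myosin peptide probe, 5 nM. Compound dosing: one concentration per compound. Timing: polarization read 5 min after assay mix addition, stable 5–60 min. Benchmarks: DMSO as neutral control, TFP as positive control.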
Numbers without * were called inactive; ! = not active in a repeat. The list is not random: actives were taken first. Their share in the collection is about 3.4%.

Screening COc1cc(NC(=O)c2cccc3c2C(=O)N(C2CCCCC2)C3)cc(OC)c1OC returned ERAP1 HTS inh 3, MLL AF4-AF9 inh 11, Ecoli rRNA inh -41*, SIRT5 inh 2 and S100A4 MyoIIA -3.
`COc1ccccc1-c1cc2nc(NCCc3ccncc3)ccn2n1` gave ERAP1 HTS inh -2, MLL AF4-AF9 inh -2, Ecoli rRNA inh -17* and S100A4 MyoIIA 5.
COCC(=O)Nc1ccc2c(c1)OC[C@@H](C)N(CC1CC1)C[C@@H](C)[C@H](OC)CN(C)C2=O was read as MLL AF4-AF9 inh -3, Ecoli rRNA inh 4, SIRT5 inh -1, E-sel inducer 0 and S100A4 MyoIIA 7.
CN(C(=O)c1cccc(NC(=O)Cc2ccc(NC(=O)C3CCN(C(=O)C4CCCC4)CC3)cc2)c1)C1CCC1 was read as ERAP1 HTS inh -5, MLL AF4-AF9 inh 13, Ecoli rRNA inh -2, SIRT5 inh -6, E-sel inducer 0 and S100A4 MyoIIA -1.
C[C@@H]1CN([C@@H](C)CO)C(=O)c2cc(NC(=O)Cc3cn(C)c4ccccc34)ccc2O[C@H]1CN(C)Cc1ccc2c(c1)OCO2 was read as ERAP1 HTS inh 3, MLL AF4-AF9 inh 13, Ecoli rRNA inh 1, SIRT5 inh -4, E-sel inducer 39* and S100A4 MyoIIA -26.
For O=C(/C=C/c1ccco1)N(Cc1ccc(Cl)cc1)C1CCS(=O)(=O)C1 (centres undefined) the results were MLL AF4-AF9 inh -5, Ecoli rRNA inh -1, SIRT5 inh 57*, E-sel inducer 0 and S100A4 MyoIIA -1.
For CCOc1ccc(Nc2nc(N)c([N+](=O)[O-])c(N3CCOCC3)n2)cc1 the results were ERAP1 HTS inh 1, MLL AF4-AF9 inh -2, Ecoli rRNA inh 20, SIRT5 inh -2 and S100A4 MyoIIA -8.
COc1cc(/C=C/C(=O)c2ccc(F)cc2)cc(OC)c1OC was read as ERAP1 HTS inh -1, MLL AF4-AF9 inh 2, Ecoli rRNA inh -5, SIRT5 inh 2 and S100A4 MyoIIA -2.
C[C@H]1CCCCO[C@H](CN(C)C(=O)CCC(F)(F)F)[C@@H](C)CN([C@@H](C)CO)C(=O)c2cc(NS(C)(=O)=O)ccc2O1 was read as ERAP1 HTS inh 1, MLL AF4-AF9 inh 0, Ecoli rRNA inh 1, SIRT5 inh 7, E-sel inducer 0 and S100A4 MyoIIA 2.
O=C(c1cccs1)N1CCN(c2nc3c(F)cc(F)cc3s2)CC1 was read as ERAP1 HTS inh 3, MLL AF4-AF9 inh -3, Ecoli rRNA inh -14, SIRT5 inh 18* and S100A4 MyoIIA 1.
`COc1ccc(OC)c2sc(N(CCN(C)C)C(=O)c3ccc4ccccc4c3)nc12` gave ERAP1 HTS inh -1, MLL AF4-AF9 inh 28*, Ecoli rRNA inh -8, SIRT5 inh -4, E-sel inducer 0 and S100A4 MyoIIA 3.
For C[C@H]1CN([C@@H](C)CO)S(=O)(=O)c2ccc(-c3cncnc3)cc2O[C@H]1CN(C)Cc1ccc(Oc2ccccc2)cc1 the results were ERAP1 HTS inh 0, MLL AF4-AF9 inh 6, Ecoli rRNA inh -2, SIRT5 inh 27*, E-sel inducer 0 and S100A4 MyoIIA -4.
COc1c(O)cc2c(c1O)C1OC(CO)C(O)C(O)C1OC2=O (centres undefined) was read as ERAP1 HTS inh -5, MLL AF4-AF9 inh -1, Ecoli rRNA inh -22*, SIRT5 inh -5, E-sel inducer 1 and S100A4 MyoIIA 5.
CC(C)NC(=O)Nc1ccc2c(c1)C(=O)N([C@H](C)CO)C[C@@H](C)[C@H](CN(C)S(C)(=O)=O)OCCCC[C@@H](C)O2 was read as ERAP1 HTS inh -3, MLL AF4-AF9 inh -8, Ecoli rRNA inh 2, SIRT5 inh 1 and S100A4 MyoIIA -7.
Cc1ccc(OCC(=O)Nc2ccccc2N2CCCC2)c(C)c1 was read as ERAP1 HTS inh 2, MLL AF4-AF9 inh 8, Ecoli rRNA inh -27*, SIRT5 inh -2 and S100A4 MyoIIA 10.
Screening COc1cccc(CN2CCN(C(c3ccccc3)c3ccccc3)CC2)c1O returned ERAP1 HTS inh 0, MLL AF4-AF9 inh 9, Ecoli rRNA inh -10, SIRT5 inh 16* and S100A4 MyoIIA 2.
For C[C@@H]1CN([C@@H](C)CO)S(=O)(=O)c2ccc(Br)cc2O[C@@H]1CN(C)Cc1ccc2c(c1)OCO2 the results were ERAP1 HTS inh -2, MLL AF4-AF9 inh 10, Ecoli rRNA inh -34*!, SIRT5 inh 2, E-sel inducer 10 and S100A4 MyoIIA 9.
COCCNC(=O)C[C@H]1C[C@@H]2c3cc(NC(=O)c4ccc5c(c4)OCO5)ccc3O[C@@H]2[C@H](CO)O1 was read as ERAP1 HTS inh -1, MLL AF4-AF9 inh -2, Ecoli rRNA inh 0, SIRT5 inh -1, E-sel inducer 0 and S100A4 MyoIIA 18.
`C[C@H](CO)N1C[C@H](C)[C@H](CN(C)CC2CC2)Oc2c(NS(=O)(=O)c3ccccc3)cccc2C1=O` gave ERAP1 HTS inh 1, MLL AF4-AF9 inh -2, Ecoli rRNA inh 3, SIRT5 inh -1, E-sel inducer 6 and S100A4 MyoIIA -14.
Cc1cccc(Nc2ncnc3ccc(Br)cc23)c1 was read as ERAP1 HTS inh -3, MLL AF4-AF9 inh -11, Ecoli rRNA inh 12, SIRT5 inh -2, E-sel inducer 1 and S100A4 MyoIIA -2.
`C[C@@H]1CN([C@H](C)CO)S(=O)(=O)c2ccc(C#CC3CCCC3)cc2O[C@H]1CN(C)Cc1cccnc1` gave ERAP1 HTS inh 0, MLL AF4-AF9 inh 8, Ecoli rRNA inh -11, SIRT5 inh 17*, E-sel inducer -4 and S100A4 MyoIIA 6.
`O=C(C[C@H]1CC[C@@H]2[C@H](COC[C@H](O)CN2S(=O)(=O)c2ccccc2)O1)NCCN1CCCCC1` gave ERAP1 HTS inh 1, MLL AF4-AF9 inh 0, Ecoli rRNA inh 5, SIRT5 inh -1, E-sel inducer 0 and S100A4 MyoIIA 9.
`Cc1ccccc1Nc1nc(N)nc(-c2oc3ccccc3c2C)n1` gave ERAP1 HTS inh 0, MLL AF4-AF9 inh 1, Ecoli rRNA inh -36*, SIRT5 inh -4 and S100A4 MyoIIA -1.
COc1ccc(-c2c(-c3cccc(C)c3)oc3ccc(-c4ccc5c(c4)OCO5)cc23)cn1 was read as E-sel inducer 0.

Screens deposited in PubChem by Broad Institute.
